Assay results published in ChEMBL document CHEMBL4359913, “Identification and characterization of benzo[d]oxazol-2(3H)-one derivatives as the first potent and selective small-molecule inhibitors of chromodomain protein CDYL” (Eur J Med Chem, 2019).
Calls of active or inactive are those of the source.

Columns and labels:
[1] = target: T1, Chromodomain Y-like protein (Mus musculus) (UniProt Q9WTK2); experiment: Inhibition of CDYL in C57BL/6 mouse cortical neurons as increase in MYT1 mRNA expression at 150 uM incubated for 24 hrs by RT-qPCR analysis
T1 sequence (whole entry): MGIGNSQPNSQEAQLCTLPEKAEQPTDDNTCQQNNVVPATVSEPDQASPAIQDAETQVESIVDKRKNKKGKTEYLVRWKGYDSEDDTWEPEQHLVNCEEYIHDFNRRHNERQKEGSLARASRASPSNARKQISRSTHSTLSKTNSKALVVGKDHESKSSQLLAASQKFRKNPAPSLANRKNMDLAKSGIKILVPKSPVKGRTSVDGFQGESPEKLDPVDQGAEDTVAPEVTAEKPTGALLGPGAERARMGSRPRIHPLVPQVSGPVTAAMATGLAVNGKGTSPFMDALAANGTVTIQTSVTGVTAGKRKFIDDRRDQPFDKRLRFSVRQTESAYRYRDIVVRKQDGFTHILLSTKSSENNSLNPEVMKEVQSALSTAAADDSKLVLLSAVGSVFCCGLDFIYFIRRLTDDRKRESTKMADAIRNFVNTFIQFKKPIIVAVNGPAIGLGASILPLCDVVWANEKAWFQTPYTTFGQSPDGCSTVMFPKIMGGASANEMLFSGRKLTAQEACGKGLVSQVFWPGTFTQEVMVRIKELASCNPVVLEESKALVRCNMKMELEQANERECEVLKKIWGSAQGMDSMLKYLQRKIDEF
Procedure, shortened: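 Mouse cortical or hippocampal neurons, dissociated with trypsin and kept in Neurobasal/B27, treated with 150 µM compound for 24 h. mRNA measured by SYBR green RT-qPCR with the 2^-ΔΔCt method, GAPDH as reference, relative to DMSO. Mean ± S.E.M. of triplicate experiments, Student's t-test.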

[2] = target: T2, Chromodomain Y-like protein (Homo sapiens) (UniProt Q9Y232); experiment: Inhibition of CDYL in human SH-SY5Y cells assessed as decrease in enrichment of CDYL at VGF promoter site at 150 uM incubated for 24 hrs by ChIP-qPCR analysis; format: cell-based
T2 sequence (whole entry): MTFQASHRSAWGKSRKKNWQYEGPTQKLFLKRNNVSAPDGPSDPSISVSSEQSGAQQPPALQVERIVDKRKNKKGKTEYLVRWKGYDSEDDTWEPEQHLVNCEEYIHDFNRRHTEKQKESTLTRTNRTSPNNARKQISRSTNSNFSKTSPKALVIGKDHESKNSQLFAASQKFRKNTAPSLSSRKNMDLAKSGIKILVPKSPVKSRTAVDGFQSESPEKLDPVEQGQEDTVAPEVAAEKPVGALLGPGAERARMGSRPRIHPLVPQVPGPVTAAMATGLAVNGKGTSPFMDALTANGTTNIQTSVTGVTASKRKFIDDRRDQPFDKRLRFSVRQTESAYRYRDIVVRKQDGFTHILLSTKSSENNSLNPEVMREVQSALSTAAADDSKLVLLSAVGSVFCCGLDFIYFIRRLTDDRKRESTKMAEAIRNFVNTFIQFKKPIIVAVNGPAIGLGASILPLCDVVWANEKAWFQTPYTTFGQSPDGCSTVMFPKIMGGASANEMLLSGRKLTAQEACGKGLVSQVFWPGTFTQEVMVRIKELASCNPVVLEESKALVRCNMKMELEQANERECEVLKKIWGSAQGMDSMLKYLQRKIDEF
Procedure, shortened: (§1)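 About 1×10^7 SH-SY5Y cells given 150 µM compound or DMSO for 24 h, fixed in 1% formaldehyde for 10 min. Chromatin immunoprecipitated overnight-style (12 h, 4 °C) with CDYL or H3K27me3 antibody, captured on Protein A/G beads, washed, decrosslinked at 65 °C. Promoter DNA quantified by qPCR, mean ± S.E.M. of triplicate experiments, Student's t-test.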

[3] = target: T2, Chromodomain Y-like protein (Homo sapiens); experiment: Inhibition of CDYL in human SH-SY5Y cells assessed as decrease in enrichment of CDYL at BDNF promoter site at 150 uM incubated for 24 hrs by ChIP-qPCR analysis; format: cell-based; procedure, shortened: as §1
[4] = target: T2, Chromodomain Y-like protein (Homo sapiens); experiment: Binding affinity to CDYL in human SH-SY5Y cells assessed as increase in protein thermal stability at 150 uM incubated for 10 mins at room temperature followed by exposure to 40 to 67 degC for 4 mins followed by cooling for 3 mins at room temperature by CETSA; format: cell-based
Procedure, shortened: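 SH-SY5Y cells freeze-thawed three times in liquid nitrogen, lysate diluted with PBS, given 150 µM compound or DMSO for 10 min at room temperature. Aliquots heated at 40–67 °C for 4 min, cooled 3 min, spun at 13,000 g for 10 min at 4 °C. CDYL in the supernatant read by SDS-PAGE and Western blot, bands quantified by densitometry.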

[5] = target: T3, Chromobox protein homolog 7 (Homo sapiens, UniProt O95931); experiment: Binding affinity to recombinant human N-terminal GST-tagged CBX7 (1 to 62 residues) expressed in Escherichia coli […] by SPR analysis
T3 sequence (O95931 whole entry): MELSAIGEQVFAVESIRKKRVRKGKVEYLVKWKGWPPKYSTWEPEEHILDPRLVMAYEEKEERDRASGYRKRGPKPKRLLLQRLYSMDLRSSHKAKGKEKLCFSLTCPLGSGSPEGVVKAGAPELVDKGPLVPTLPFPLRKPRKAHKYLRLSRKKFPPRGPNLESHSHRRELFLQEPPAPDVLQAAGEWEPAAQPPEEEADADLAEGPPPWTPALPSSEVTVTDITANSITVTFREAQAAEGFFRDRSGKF
Procedure, shortened: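 Chromodomain expressed with N-terminal GST tag in E. coli BL21 (IPTG 0.2 mM at OD600 0.6–0.8, 28 C for 6 h), GSTrap purified, tag cleaved by PreScission protease, amine-coupled to CM5 chip at pH 4.0–4.5 (5000–10000 RU). […] Mean ± SD of at least two replicates, each in duplicate.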

[6] = target: T2, Chromodomain Y-like protein (Homo sapiens); experiment: Inhibition of CDYL in human SH-SY5Y cells assessed as increase in MYT1 mRNA expression incubated for 24 hrs by RT-qPCR analysis; format: cell-based
Procedure, shortened: (§2)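 SH-SY5Y or HEK-293T cells grown in DMEM with 10% FBS and treated with compound for 24 h. mRNA quantified by SYBR green RT-qPCR after DNase treatment, 2^-ΔΔCt method with GAPDH as reference, relative to DMSO. Mean ± S.E.M. of triplicate experiments, Student's t-test.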

[7] = target: T2, Chromodomain Y-like protein (Homo sapiens); experiment: Inhibition of CDYL in human HEK293T cells assessed as increase in MYT1 mRNA expression at 50 to 200 uM incubated for 24 hrs by RT-qPCR analysis; format: cell-based; procedure, shortened: as §2
[8] = target: T2, Chromodomain Y-like protein (Homo sapiens); experiment: Binding affinity to CDYL in human SH-SY5Y cells assessed as reduction in protein degradation incubated for 4 mins at 55 degC for 4 mins by CETSA; format: cell-based
Procedure, shortened: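 Lysates of SH-SY5Y cells, freeze-thawed three times, incubated with compound at 0–500 µM at 55 °C for 4 min. Supernatant isolated by centrifugation and CDYL read by immunoblot with densitometry.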

O=C(Cn1c(=O)oc2ccccc21)N1CCC(N2CCCC2)CC1
16.2 µM: Kd [5]
active: Activity [1] | inhibition [2] | inhibition [3] | Activity [4] | Activity [6] Dose-dependent effect | Activity [7] | inhibition [8] Dose-dependent effect
